Active and inactive are the calls of the source. The calls are words filed in the database; no cut-off is given here.

Assay [1] deals with Mus musculus. Description: Reduction in tolerance acquisition in ICR-CD1 mouse assessed as compound antinociception effect at 125 to 2500 pmol, icv administered on day 1 and repeated on day 2 measured on day 1 by radiant heat tail flick test. Further details: scale not given: the % may be the effect or the level left. The class given is functional. In outline:
(§1)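 Tolerance test in male ICR-CD1 mice given i.c.v. The highest dose of the day-1 dose-response curve is given on day 1 and repeated 24 h later in the same mice. Radiant-heat tail-flick %MPE is recorded each day, and mice with no significant day-to-day difference are classed as not tolerant.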
On the technique in general: In hot-plate and tail-flick tests a longer latency is read as antinociception.

Assay [2] has as its system Mus musculus. Description: Reduction in tolerance acquisition in ICR-CD1 mouse assessed as compound antinociception effect at 125 to 2500 pmol intrathecally administered on day 1 and repeated on day 2 measured on day 1 by radiant heat tail flick test. Further details: scale not given: the % may be the effect or the level left. The assay is classed as functional.
In assay [3] the target is Cannabinoid receptor 1/Mu-type opioid receptor (Homo sapiens) (UniProt P21554+P35372). Description: Induction of human MOPR/CB1receptor internalization transiently expressed in HEK293 cells at 1 uM after 30 mins by immunofluorescence assay. The assay is classed as cell-based. An outline of the steps:
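HEK-293 cells were transiently transfected with human MOP and CB1 cDNA (16 μg per 2 million cells) and seeded into chamber slides 24 h later. After a further 24 h, cells were exposed to ligand (1 μM) for 30 min. They were then fixed in 4% paraformaldehyde and incubated overnight at 4°C with MOP- and CB1-selective primary antibodies. Fluorescent secondaries (red MOP, green CB1) were applied, and receptor location was imaged by confocal microscopy.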

Assay [4] has as its system Mus musculus. Description: Antinociceptive activity against icv dosed ICR-CD1 mouse by radiant heat tail flick test. The assay is classed as functional. An outline of the steps:
(§2)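 Male ICR-CD1 mice (17–25 g), single i.c.v. or i.t. injection; tail-flick latency to radiant heat. Antinociception as %MPE = (Test − Control)/(10 − Control) × 100. Dose-response curves from at least three groups of 8–10 mice, each mouse used once; ED50 with 95% C.I. in pmol/mouse.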

Assay [5] deals with Mus musculus. Description: Reduction in tolerance acquisition in ICR-CD1 mouse assessed as compound antinociception effect at 125 to 2500 pmol, icv administered on day 1 and repeated on day 2 measured on day 2 by radiant heat tail flick test. The assay is classed as functional. Further details: scale not given: the % may be the effect or the level left. An outline of the steps: as §1

In assay [6] the test system is Mus musculus. Description: Antinociceptive activity against intrathecally dosed ICR-CD1 mouse by radiant heat tail flick test. The assay is classed as functional. An outline of the steps: as §2
Assay [7] has as its system Mus musculus. Description: Ratio of ED50 for antinociception activity in icv dosed ICR-CD1 mouse to ED50 for antinociception activity in intrathecally dosed ICR-CD1 mouse by radiant heat tail flick test. The assay is classed as functional. In outline: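 ED50 values (pmol/mouse) come from radiant-heat tail-flick dose-response curves in male ICR-CD1 mice after i.c.v. or i.t. injection, with %MPE read-out and at least three groups of 8–10 mice per curve. The ratio is i.c.v. ED50 divided by i.t. ED50.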

In assay [8] the test system is Mus musculus. Description: Reduction in tolerance acquisition in ICR-CD1 mouse assessed as compound antinociception effect at 125 to 2500 pmol intrathecally administered on day 1 and repeated on day 2 measured on day 2 by radiant heat tail flick test. The assay is classed as functional. Also on record: scale not given: the % may be the effect or the level left.
Assay [9] deals with Mus musculus. Description: Antinociceptive activity in ICR-CD1 mouse at 250 pmol, icv by radiant heat tail flick test. The assay is classed as functional.
Assay [10] has as its system Mus musculus. Description: Antinociceptive activity in ICR-CD1 mouse at 250 pmol administered intrathecally by radiant heat tail flick test. The class given is functional.
Assay [11] concerns Mus musculus. Description: Antinociceptive activity in ICR-CD1 mouse at 2500 pmol, icv by radiant heat tail flick test. The assay is classed as functional.
Assay [12] concerns Mus musculus. Description: Antinociceptive activity in ICR-CD1 mouse at 2500 pmol administered intrathecally by radiant heat tail flick test. The class given is functional.
Assay [13] concerns Mus musculus. Description: Reduction in tolerance acquisition in ICR-CD1 mouse assessed as compound antinociception effect at 125 to 2500 pmol, icv administered on day 1 measured after 24 hrs by radiant heat tail flick test. The class given is functional. Also on record: scale not given: the % may be the effect or the level left.
Assay [14] deals with Mus musculus. Description: Reduction in tolerance acquisition in ICR-CD1 mouse assessed as compound antinociception effect at 125 to 2500 pmol, icv administered on day 1 and repeated after 48 hrs measured on day 3 by radiant heat tail flick test. The assay is classed as functional. Also on record: scale not given: the % may be the effect or the level left.

`CNC(=O)COCC(=O)NCCCCCNC(=O)COCC(=O)N[C@H]1CC[C@@]2(O)[C@H]3Cc4ccc(O)c5c4[C@@]2(CCN3C)[C@H]1O5`: the Activity in assay [1] came to 82.15%; in [2], 75.98%; in assay [5], 24.14%; in assay [8] it was 39.54%. For the same compound, in assay [3], the outcome was Active. The ED50 in [4] is 108 pmol; in assay [6], 106 pmol. Also, the “Ratio ED50” value in [7] was found to be 1.01.
Regarding `Cc1c(C(=O)NC2CCN(C(=O)COCC(=O)NCCNC(=O)COCC(=O)N[C@H]3CC[C@@]4(O)[C@H]5Cc6ccc(O)c7c6[C@@]4(CCN5C)[C@H]3O7)CC2)nn(-c2ccc(Cl)cc2Cl)c1-c1ccc(Cl)cc1`, the Activity in [1] is 83.47%; in assay [2], 98.33%; in assay [5], 66.99%; in assay [8] it was 72.5%. For the same compound, the outcome in assay [3] was Active. Besides, the ED50 in [4] worked out at 55 pmol; in assay [6] it was 42 pmol. In addition, the “Ratio ED50” value in [7] worked out at 1.31.
For the compound `Cc1c(C(=O)NC2CCN(C(=O)COCC(=O)N[C@H]3CC[C@@]4(O)[C@H]5Cc6ccc(O)c7c6[C@@]4(CCN5C)[C@H]3O7)CC2)nn(-c2ccc(Cl)cc2Cl)c1-c1ccc(Cl)cc1`, the Activity in assay [1] stood at 77.72%; in [2], 81.72%; in [5], 63.7%; in assay [8] it was 73.41%. For the same compound, the outcome in [3] was Active. The ED50 in assay [4] amounted to 523 pmol; in assay [6], 27 pmol. In addition, in [7], the “Ratio ED50” value was determined as 19.48.
Turning to `Cc1c(C(=O)NC2CCN(C(=O)N[C@H]3CC[C@@]4(O)[C@H]5Cc6ccc(O)c7c6[C@@]4(CCN5C)[C@H]3O7)CC2)nn(-c2ccc(Cl)cc2Cl)c1-c1ccc(Cl)cc1`, the Activity turned out to be 64.27% in assay [1], 73.55% in [2], 33.85% in [5] and 66.01% in [8]. The ED50 in assay [4] turned out to be 1219 pmol; in assay [6] it was 559 pmol. Besides, the “Ratio ED50” value in [7] stood at 2.18.
`CNC(=O)COCC(=O)NCCCCNC(=O)COCC(=O)N1CCC(NC(=O)c2nn(-c3ccc(Cl)cc3Cl)c(-c3ccc(Cl)cc3)c2C)CC1`: the Activity in assay [9], in assay [10], in [11] and in assay [12] was 20% each time. For the same compound, the result in assay [3] was inactive.
For the compound `Cc1c(C(=O)NC2CCN(C(=O)COCC(=O)NCCCCCCNC(=O)COCC(=O)N[C@H]3CC[C@@]4(O)[C@H]5Cc6ccc(O)c7c6[C@@]4(CCN5C)[C@H]3O7)CC2)nn(-c2ccc(Cl)cc2Cl)c1-c1ccc(Cl)cc1`, the Activity in assay [1] is listed as 95.43%; in assay [2], 78.51%; in assay [5] it was 86.33%; in assay [8], 79.58%. The result in assay [3] was Active. The values for the ED50 in assay [4] and in [6] were 189 pmol and 19 pmol, respectively. Further, the “Ratio ED50” value in assay [7] turned out to be 9.86.
For `Cc1c(C(=O)NC2CCN(C(=O)COCC(=O)NCCCCCCCNC(=O)COCC(=O)N[C@H]3CC[C@@]4(O)[C@H]5Cc6ccc(O)c7c6[C@@]4(CCN5C)[C@H]3O7)CC2)nn(-c2ccc(Cl)cc2Cl)c1-c1ccc(Cl)cc1`, the Activity is on record as 89.75% in assay [1]; 92.2% in [2]; 47% in assay [13]; 72.81% in assay [14]; 87.91% in assay [8]. In addition, the result in assay [3] was inactive. The ED50 in assay [4] worked out at 9 pmol; in [6], 5 pmol. Further, the “Ratio ED50” value in assay [7] is 1.8.
Take `Cc1c(C(=O)NN2CCCCC2)nn(-c2ccc(Cl)cc2Cl)c1-c1ccc(Cl)cc1`: the result in assay [11] and in assay [12] was inactive.

For the origin of these results see ChEMBL document CHEMBL2401645, “Bivalent ligands that target μ opioid (MOP) and cannabinoid1 (CB1) receptors are potent analgesics devoid of tolerance” (2013).
